Bioassay records from PubChem.
hERG rescue = shields human hERG channel from block by proarrhythmic agents. CHO-hERG, FluxOR thallium flux, dofetilide IC70 present. 310,000 compounds, 0.51% hits. activation (rescue from dofetilide block), less the hit threshold, % at 10 µM;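 active = activation above the mean of controls blocked by dofetilide plus 5 SD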;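 note: thallium influx through hERG after potassium depolarization seen as dye fluorescence rise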
Target sequence (Q12809 whole entry, looked up): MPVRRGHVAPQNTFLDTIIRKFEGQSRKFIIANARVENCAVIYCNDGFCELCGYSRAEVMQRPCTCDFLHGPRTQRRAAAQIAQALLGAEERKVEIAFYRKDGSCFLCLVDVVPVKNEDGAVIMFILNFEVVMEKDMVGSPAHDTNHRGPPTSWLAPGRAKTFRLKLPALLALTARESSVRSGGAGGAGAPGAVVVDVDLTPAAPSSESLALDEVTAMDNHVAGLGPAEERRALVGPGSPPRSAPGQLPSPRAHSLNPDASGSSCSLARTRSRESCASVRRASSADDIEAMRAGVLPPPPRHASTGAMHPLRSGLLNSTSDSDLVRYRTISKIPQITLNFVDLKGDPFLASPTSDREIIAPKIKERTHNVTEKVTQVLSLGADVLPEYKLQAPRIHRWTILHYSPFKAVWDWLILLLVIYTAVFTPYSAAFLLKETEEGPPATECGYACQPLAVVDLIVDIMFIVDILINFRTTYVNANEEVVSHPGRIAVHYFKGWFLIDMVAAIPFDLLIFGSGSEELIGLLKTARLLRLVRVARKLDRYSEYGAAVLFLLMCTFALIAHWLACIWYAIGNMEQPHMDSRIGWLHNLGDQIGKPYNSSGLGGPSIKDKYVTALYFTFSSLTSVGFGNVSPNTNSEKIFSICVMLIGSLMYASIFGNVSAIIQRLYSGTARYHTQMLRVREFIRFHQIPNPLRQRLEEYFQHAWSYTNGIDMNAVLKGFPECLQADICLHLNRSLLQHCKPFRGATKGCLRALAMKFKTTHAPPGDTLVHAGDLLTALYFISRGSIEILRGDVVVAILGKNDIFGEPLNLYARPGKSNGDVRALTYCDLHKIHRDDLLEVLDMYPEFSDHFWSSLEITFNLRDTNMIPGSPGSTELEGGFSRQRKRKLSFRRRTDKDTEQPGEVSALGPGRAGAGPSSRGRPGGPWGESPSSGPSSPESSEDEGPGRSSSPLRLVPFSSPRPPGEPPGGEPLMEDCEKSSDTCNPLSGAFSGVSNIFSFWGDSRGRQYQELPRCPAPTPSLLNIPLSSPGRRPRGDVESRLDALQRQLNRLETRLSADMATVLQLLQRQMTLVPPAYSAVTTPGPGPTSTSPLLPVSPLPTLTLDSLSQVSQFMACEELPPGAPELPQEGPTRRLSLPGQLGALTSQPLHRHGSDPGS
SUMO Mot1 rescue = inhibitors of SUMOylation pathway: yeast Mot1-301 growth rescue; S. cerevisiae Mot1-301 growth rescue, ATP luminescence, 38.5C; percent above DMSO median, 100 means doubled; growth rescue, % at 18.8 µM; 320,000 compounds, 1% hits; AID 2716;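 active = every valid replicate shows activation above 250% relative to neutral control wells; inactive = the rest, any valid replicate at or below 250%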;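 note: OY570 slx delta 5 strain wells were the positive control but not used for scaling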
KCC2 mod = modulators of human KCC2 chloride dependent transport; Q9H2X9; KCC2 cells, thallium flux FluoZin-2 fluorescence; B-score of Tl+ flux slope (higher = more flux/activation; lower = inhibition) at 10 µM; 190,000 compounds, 2.2% hits;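 active = thallium flux slope and its plate-corrected score both differing from the plate sample mean at a set confidence after two filtering rounds, in either direction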;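 note: slope of fluorescence scaled to starting intensity during 10 to 20 s after thallium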
KCNQ1 inh = blocks the human KCNQ1 potassium channel; CHO-K1 KCNQ1, FluxOR thallium flux fluorescence; active compounds read high; B-score at 10 µM; P51787; AID 2642; 310,000 compounds, 1.3% hits;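 active = compounds whose thallium flux B-score, printed positive for inhibition, exceeds three library SD while starting fluorescence stays within three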;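 note: channel opened by potassium depolarization with thallium stimulus after 20 min compound exposure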
KCNQ1 pot = potentiates or activates the human KCNQ1 potassium channel; B-score at 10 µM; 310,000 compounds, 0.35% hits; CHO-K1 KCNQ1, thallium flux FluxOR fluorescence; active compounds read high; P51787;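 active = fluorescence ratio B-score, a plate-corrected score, at least three library SD, with initial intensity B-score within 5 SD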
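Assay system: CHO-K1 cells stably expressing KCNQ1; Medium: assay buffer with matched DMSO; Also added: K+/Tl+ depolarizing stimulus; Dosing: single dose; Timing: dye 90 min, compound 20 min, room temperature; Measured by: kinetic FluxOR thallium fluorescence, 10-s 1-Hz baseline, 110-s post-stimulus read; Read-out: peak-minus-minimum fluorescence over initial fluorescence, negative-control normalized, B-scored.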
AI-2 QS modul = modulates the Vibrio harveyi AI-2 quorum sensing system. Vibrio harveyi JMH597 AI-2 luminescence/OD600 ratio, 9 h; active compounds read low; strain lacks LuxN and CqsS sensors; 0 = neutral-control median. activity change, % at 7.5 µM. 300,000 compounds, 0.4% hits; in the data active = activity change below about -75%, passing the limit was not always enough; inconclusive = no clear call, values can overlap the other calls;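 note: luminescence divided by OD600 gain over 9 h not by final OD600 alone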
KCC2 sec1 = KCC2 (human) modulation, secondary assay. shares compounds with KCC2 mod. HEK293-KCC2, thallium flux, FluoZin2 fluorescence; active compounds read high. normalised thallium flux (F/F0 slope) at 10 µM. 3,700 compounds, 15% hits. AID 1713;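 active = thallium flux slope above the same plate's solvent-only control mean plus 3 SD; inconclusive = the two replicate wells disagree; inactive = no significant difference from solvent-only control wells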
KCC2 bumet counter = bumetanide-insensitive thallium flux in KCC2 cells with ouabain, counter-screen | shares compounds with KCC2 mod | HEK293-KCC2 + bumetanide/ouabain, thallium flux FluoZin2; active compounds read high | normalized thallium flux at 10 µM | AID 1714 | 3,700 compounds, 49% hits;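 active = thallium entry rate above the same plate's blocked-transporter control wells by more than 3 SD; inconclusive = the two repeat wells disagree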;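 note: raw slope of fluorescence over initial fluorescence between 10 and 20 s after thallium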
KCC2 secondary2 = confirmation of human KCC2 transport modulators; shares compounds with KCC2 mod; HEK293-KCC2, thallium flux FluoZin2 fluorescence; actives lie on both sides; F/F0 rise rate, 10–20 s post-thallium; normalized thallium flux at 10 µM; 3,700 compounds, 23% hits; AID 1715;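 active = thallium flux slope more than 3 SD above or below the plate's solvent-only control mean, mostly below; inconclusive = the two repeat wells disagreed; inactive = no significant shift from solvent-only controls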;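 note: raw slope with 0.1% DMSO as baseline and bumetanide as block control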
HEK293 Tl flux = parental HEK flux effect, counter-screen; thallium flux rate (normalised fluorescence) at 10 µM; shares compounds with KCC2 mod; HEK293 parental cells, thallium flux FluoZin2, ouabain; baseline-ratio fluorescence slope, 10–20 s after thallium; 3,700 compounds, 46% hits;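 active = thallium flux rate significantly above the same plate's solvent-only control wells, beyond their mean plus 3 SD; inconclusive = the two replicate wells gave conflicting results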
KCC2 retest ouab = modulates human KCC2 on retest with ouabain | shares compounds with KCC2 mod | HEK293-KCC2, thallium flux FluoZin2 fluorescence; bidirectional: low = inhibitor, high = activator | raw Tl+ flux slope (below DMSO = inhibition, above = activation) at 10 µM | 3,700 compounds, 48% hits | AID 1717;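 active = thallium flux slope beyond 3 SD from same-plate DMSO control mean in most replicates, usually higher, sometimes lower; inconclusive = repeat tests gave conflicting results; inactive = no significant difference from controls in most replicates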;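 note: slope of initial-normalized fluorescence between seconds 10 and 20 after thallium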
HEK counter2 = counter-screen for KCC2 modulators: effect in parental HEK293 cells. thallium flux FluoZin-2 fluorescence slope. AID 1718. thallium flux slope at 10 µM. shares compounds with KCC2 mod. 3,700 compounds, 33% hits;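 active = thallium flux slope above the same plate's solvent-control mean plus 3 SD in both duplicate wells; inconclusive = duplicate wells that disagreed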;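 note: run without ouabain in cells lacking the KCC2 cotransporter; slope of fluorescence scaled to its starting value between 10 and 20 s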
The depositor's hits bear a star; i = inactive; ? = inconclusive; · = no result given. An excerpt weighted towards active compounds, which were near 4.2% of everything screened.

SMILES	hERG rescue	SUMO Mot1 rescue	KCC2 mod	KCNQ1 inh	KCNQ1 pot	AI-2 QS modul	KCC2 sec1	KCC2 bumet counter	KCC2 secondary2	HEK293 Tl flux	KCC2 retest ouab	HEK counter2
O=C(c1cc(COc2ccc(F)cc2Cl)on1)N1CCCC(OCc2cccnc2)C1 (configuration not stated)	-14	·	·	i	i	7	0.0067	0.0052	0.028	0.0071	0.014*	?
CN(c1ccccc1C(=O)N1CCN(c2ccccc2)CC1)S(C)(=O)=O	-6	-7	0.42	i	i	14	·	·	·	·	·	·
O=C(N/N=C/c1cccnc1)c1cccs1	-7	18	-3.7*	i	i	24	0.0067	0.0049	0.033	0.0075	0.019	0.01
Cc1ccc(NC(=O)NNC(=O)COc2ccc(Cl)cc2)cc1	-5	-7	·	i	i	2	·	·	·	·	·	·
O=C1c2oc3ccc(F)cc3c(=O)c2C(c2ccc(F)cc2)N1CCCN1CCOCC1 (configuration not stated)	-8	8	0.23	i	i	7	·	·	·	·	·	·
Cc1ccccc1N=C1NN=C(c2ccccc2F)CS1	-2	11	3.3	i	i	27	·	·	·	·	·	·
CC1CC1C(=O)OCC(=O)N(C)c1c(N)n(Cc2ccccc2)c(=O)[nH]c1=O (configuration not stated)	-7	-4	·	i	i	25	·	·	·	·	·	·
COC(=O)c1ccccc1NC(=S)NC(=O)COc1ccccc1Cl	-12	·	19*	i	i	-5	0.023*	0.05*	?	0.012*	0.024*	0.016*
Cc1ccc(-n2nc3c(=O)n(CC(=O)NC4CCCCCC4)nc(C)c3c2C)cc1	-6	0	·	i	i	11	·	·	·	·	·	·
O=C(OCCCOC(=O)c1ccccc1O)c1ccccc1O	-8	2	·	i	i	0	·	·	·	·	·	·
O=C(OCC#Cc1c(COC(=O)c2ccccc2)nnn1Cc1ccccc1)c1ccccc1	-9	-7	1.8*	i	i	10	0.007	0.004	0.028	0.0073	0.018	0.01
CCC(C)CCN1CCN=C1Nc1ccccc1 (configuration not stated)	·	110	·	·	·	·	·	·	·	·	·	·
CCCCCCCCC(=O)NNC(=O)c1c(O)c2ccccc2n(CC)c1=O	-5	·	9.5*	i	i	6	0.0056	0.022*	0.036	0.019*	0.03*	0.019*
O=[N+]([O-])c1cc(C(F)(F)F)ccc1N1CCN(S(=O)(=O)c2ccc3c(c2)CCCC3)CC1	-6	-10	0.35	i	i	24	·	·	·	·	·	·
CCOc1ccc(NC(=O)CSc2nnc(CCNC(=O)c3ccc(OC)cc3)n2CC)cc1	-5	72	·	i	i	12	0.011	?	0.035	0.0077	0.022	?
N#Cc1ccccc1CSc1nnc(-c2ccncc2)o1	-4	8	·	i	i	27	·	·	·	·	·	·
Cc1ccccc1-n1nnnc1SCc1ncc(-c2ccccc2)o1	-13	5	-3.4*	i	i	-28	0.0068	0.0039	?	?	0.016	0.01
COC(=O)c1ccccc1OC(=O)c1ccc(Br)o1	-1	-11	-0.81	i	i	1	·	·	·	·	·	·
CCOc1ccc(C(=O)N/N=C(/C)C2C(=O)c3ccccc3C2=O)cc1	-10	3	-0.85	i	i	22	·	·	·	·	·	·
O=c1[nH]c2ccc(S(=O)(=O)N3CCN(c4ccccc4F)CC3)cc2s1	-5	-10	-4.8*	i	i	54	0.0069	0.005	0.024*	0.0068	0.013*	0.0099
Fc1ccc2cc(-c3ccccc3F)ncc2c1	·	60	·	·	·	·	·	·	·	·	·	·
CC(C)=CCC12Oc3cc(O)ccc3C1(O)Oc1cc(O)c([C@H]3C=C(C)CC(c4ccc(O)cc4O)[C@H]3C(=O)c3ccc(O)cc3O)c(O)c1C2=O (some centres not stated)	-4	-16	·	i	i	-65	·	·	·	·	·	·
CC(=O)c1ccc(S(=O)(=O)Oc2ccc(-c3ccc(C(=O)O)cc3)cc2)cc1	-3	-12	·	i	i	-5	·	·	·	·	·	·
COc1cccc(CNC(=O)CCS(=O)(=O)c2cccc3nsnc23)c1	-3	-5	·	i	i	34	·	·	·	·	·	·
CCOC(=O)c1c(C(C)(C)C)oc2ccc(O)cc12	·	-8	-6.2*	·	·	·	0.008	0.0063	0.035	0.0079	?	0.01
SMILES	hERG rescue	SUMO Mot1 rescue	KCC2 mod	KCNQ1 inh	KCNQ1 pot	AI-2 QS modul	KCC2 sec1	KCC2 bumet counter	KCC2 secondary2	HEK293 Tl flux	KCC2 retest ouab	HEK counter2
C=CCn1c(-c2cc(-c3ccc(C)cc3)nc3ccccc23)n[nH]c1=S	5.8*	·	36*	i	i	18	0.015*	0.11*	0.032	0.031*	0.052*	0.012*
COc1ccc(C(=O)NC(=S)N2CCCc3ccccc32)cc1OC	2	-10	5.3*	i	i	10	0.011	0.023*	0.033	0.012*	?	0.012*
O=C(Nc1cccc(NC(=O)c2ncn[nH]2)c1)c1cccc(Cl)c1	-5	16	·	i	i	9	·	·	·	·	·	·
Cc1ccc(-n2cccc2/C=C2/C(=N)N3C(=NC2=O)SN=C3S(C)(=O)=O)cc1Cl	·	-7	-2.2	·	·	·	·	·	·	·	·	·
O=C(NC(=S)NCCO)c1sc2ccccc2c1Cl	-7	331	3.7*	i	i	28	0.0088	0.011*	0.032	0.015*	0.019	0.012
CCOC(=O)C1=C(c2ccccc2)NC(=O)NC1c1ccc(OC)cc1 (configuration not stated)	0	-4	0.22	i	i	-23	·	·	·	·	·	·
